# Measurements taken from ChEMBL document CHEMBL1124296, “Molecular basis for bleomycin amplification: conformational and stereoelectronic effects in unfused amplifiers” (J Med Chem, 1988).
# System: Calf thymus DNA
# Assay: Binding constant to DNA measured spectrophotometrically
# Type: nucleic-acid assay
# Conditions: Bos taurus
# In short: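 Calf thymus DNA, stripped of residual protein and dialyzed into PIPES 00 buffer (0.01 M PIPES, 0.001 M EDTA, NaOH to pH 7.00, [Na⁺] 0.019 M). DNA-P concentration was read at 260 nm with ε 6600 M⁻¹ cm⁻¹. Equilibrium binding constants were obtained spectrophotometrically by an earlier-reported procedure.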
row,Structure (SMILES),K [M⁻¹]
1,Cc1ccnc(-c2cc(COCCN(C)C)ccn2)c1,3000
2,CN(C)CCOc1cccc(-c2ccccc2)c1,3000
3,CN(C)CCSc1nccc(-c2ccccc2)n1,8600
4,CSc1cc(-c2cccs2)nc(NCCN(C)C)n1,13700
5,CN(C)CCOc1nccc(-c2cccs2)n1,3400
6,CSc1nc(NCCN(C)C)cc(-c2cccs2)n1,6800
7,Cc1cc(-c2cccs2)nc(SCCN(C)C)n1,24800

# The next lines start with the values.
row,K [M⁻¹],Structure (SMILES)
1,18700,CN(C)CCSc1nccc(-c2cccs2)n1
2,9250,CN(C)CCSc1nccc(-c2nccs2)n1
3,3000,CN(C)CCOc1ccc(-c2ccccc2)cc1
4,3500,CN(C)CCSc1nccc(-c2ccco2)n1
5,4400,CN(C)CCNc1nccc(-c2cccs2)n1
6,48000,Cc1cnc(SCCN(C)C)nc1-c1cccs1
7,3000,CN(C)CCOc1ccccc1-c1ccccc1
8,3900,CN(C)CCNc1nccc(-c2nccs2)n1
9,10100,CN(C)CCSc1nccc(-c2cccn2C)n1
